What all share (format): functional
In experiment [1] the test system is Haemophilus influenzae. The experiment is described as follows: In vitro antibacterial activity against DILL strain of Haemophilus influenzae. An outline of the steps:
(§1)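 MIC determined by standard agar dilution; values in μg/mL.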

In experiment [2] the test system is Staphylococcus aureus. The experiment is described as follows: In vitro antibacterial activity against 6538P strain of Staphylococcus aureus. The essentials:
as §1

In experiment [3] the test system is Streptococcus pneumoniae. In words: In vitro antibacterial activity against ATCC 6303 strain of Streptococcus pneumoniae. The note with it: Streptococcus pneumoniae, ATCC 6303. An outline of the steps:
as §1

The test system of experiment [4] is Staphylococcus aureus. The experiment is described as follows: In vitro antibacterial activity against A5177 strain of Staphylococcus aureus. The note with it: Staphylococcus aureus. An outline of the steps:
as §1

Experiment [5] deals with Streptococcus pyogenes. The experiment is described as follows: In vitro antibacterial activity against 930 strain of Streptococcus pyogenes. The conditions noted are these: Streptococcus pyogenes. The essentials:
as §1

Experiment [6] is described as follows: In vitro antibacterial activity against A-5278 strain of Staphylococcus aureus. The conditions noted are these: Staphylococcus aureus. An outline of the steps:
as §1

The test system of experiment [7] is Streptococcus pneumoniae. The experiment is described as follows: In vitro antibacterial activity against 5979 strain of Streptococcus pneumoniae. The essentials:
as §1

Experiment [8] deals with Streptococcus pyogenes. In words: In vitro antibacterial activity against PIU 2548 strain of Streptococcus pyogenes. The essentials:
as §1

Experiment [9] has as its system Streptococcus pneumoniae. The experiment is described as follows: In vitro antibacterial activity against 5649 strain of Streptococcus pneumoniae. The note with it: Streptococcus pneumoniae. An outline of the steps: as §1
Experiment [10] deals with Mus musculus. The experiment is described as follows: Effective dose when administered subcutaneously in mice infected with Streptococcus pneumoniae ATCC 6303. The conditions noted are these: sc. An outline of the steps: (§2)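 Mice infected intraperitoneally with 1000 × LD₅₀ (S. aureus) or […] × LD₅₀ (S. pneumoniae). Compound given orally (po) or subcutaneously (sc) at 1 and 5 h post-infection. ED₅₀ expressed in mg/kg/day with 95% confidence interval.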

Experiment [11] concerns Mus musculus. In words: Effective dose when administered orally in mice infected with Streptococcus pneumoniae ATCC 6303. The note with it: po. The essentials: as §2
For experiment [12], the system named is Staphylococcus aureus. In words: In vivo antibacterial activity in mice infected with Staphylococcus aureus NCTC-10649M.
The test system of experiment [13] is Streptococcus pneumoniae. In words: In vivo antibacterial activity in mice infected with Streptococcus pneumoniae ATCC 6303.
The test system of experiment [14] is Mus musculus. In words: Effective dose when administered orally in mice infected with Staphylococcus aureus NCTC-10649M. The note with it: po. An outline of the steps:
as §2

In experiment [15] the test system is Mus musculus. The experiment is described as follows: Effective dose when administered subcutaneously in mice infected with Staphylococcus aureus NCTC-10649M. The note with it: sc. An outline of the steps: as §2

The structures appear in SMILES notation. Converted amounts (≈) assume the structure as drawn.

A word on the ED50: it is the midpoint of the dose-response relation. Low values mean an effect at a small dose, high ones a need for a large dose.

In the case of `CC[C@H]1OC(=O)/C(C)=C/[C@H](C)[C@@H](O[C@@H]2O[C@H](C)C[C@H](N(C)C)[C@H]2O)[C@@](C)(OC)C[C@@H](C)C(=O)[C@H](C)[C@H]2N(CCc3cccc(C(F)(F)F)c3)C(=O)O[C@]12C`, the MIC stood at 32 µg/mL (≈ 41.6 µM) in experiment [1]; 0.39 µg/mL (≈ 0.507 µM) in [2] (Staphylococcus aureus); 0.125 µg/mL (≈ 0.163 µM) in [3]; 0.78 µg/mL (≈ 1.01 µM) in experiment [4]; 6.2 µg/mL (≈ 8.06 µM) in experiment [5]; 25 µg/mL (≈ 32.5 µM) in [6]. Moreover, the MIC amounted to 16 µg/mL (≈ 20.8 µM) in experiment [7], 0.78 µg/mL (≈ 1.01 µM) in experiment [8] (Streptococcus pyogenes) and 1 µg/mL (≈ 1.3 µM) in [9].
Consider `CC[C@H]1OC(=O)/C(C)=C/[C@H](C)[C@@H](O[C@@H]2O[C@H](C)C[C@H](N(C)C)[C@H]2O)[C@@](C)(OC)C[C@@H](C)C(=O)[C@H](C)[C@H]2N(CCc3ccc([N+](=O)[O-])cc3)C(=O)O[C@]12C`, for which the median effective dose (ED50) in experiment [10] is more than 8 mg/kg/day; in [11], more than 20 mg/kg/day; in experiment [14] it was 50.1 mg/kg/day; in experiment [15] it was more than 40 mg/kg/day. The MIC is 16 µg/mL (≈ 21.5 µM) in experiment [1]; 0.1 µg/mL (≈ 0.134 µM) in [2] (Staphylococcus aureus); 0.06 µg/mL (≈ 0.0804 µM) in [3]; 0.1 µg/mL (≈ 0.134 µM) in [4]; 25 µg/mL (≈ 33.5 µM) in [5]; 50 µg/mL (≈ 67 µM) in experiment [6]. Besides, the MIC was determined as 0.1 µg/mL (≈ 0.134 µM) in experiment [12]; 64 µg/mL (≈ 85.8 µM) in experiment [7]; 0.06 µg/mL (≈ 0.0804 µM) in experiment [13]; 0.1 µg/mL (≈ 0.134 µM) in experiment [8] (Streptococcus pyogenes); 1 µg/mL (≈ 1.34 µM) in experiment [9].
As for `CC[C@H]1OC(=O)[C@H](C)[C@@H](O[C@H]2C[C@@](C)(OC)[C@@H](O)[C@H](C)O2)[C@H](C)[C@@H](O[C@@H]2O[C@H](C)C[C@H](N(C)C)[C@H]2O)[C@](C)(OC)C[C@@H](C)C(=O)[C@H](C)[C@@H](O)[C@]1(C)O` [CLARITHROMYCIN], the MIC was 0.03 µg/mL (≈ 0.0401 µM) in [12] and 0.004 µg/mL (≈ 0.00535 µM) in [13].
`CC[C@H]1OC(=O)/C(C)=C/[C@H](C)[C@@H](O[C@@H]2O[C@H](C)C[C@H](N(C)C)[C@H]2O)[C@@](C)(OC)C[C@@H](C)C(=O)[C@H](C)[C@H]2N(CCc3ccc(Cl)c(Cl)c3)C(=O)O[C@]12C`: the median effective dose (ED50) in experiment [10] is more than 16 mg/kg/day; in experiment [11], more than 40 mg/kg/day; in [14], more than 100 mg/kg/day; in [15] it was more than 40 mg/kg/day. In addition, the MIC in [1] was determined as 32 µg/mL (≈ 41.6 µM); in experiment [2] (Staphylococcus aureus), 0.39 µg/mL (≈ 0.507 µM); in experiment [3], 0.12 µg/mL (≈ 0.156 µM); in experiment [4] it was 0.39 µg/mL (≈ 0.507 µM); in experiment [5], 6.2 µg/mL (≈ 8.05 µM); in experiment [6], 12.5 µg/mL (≈ 16.2 µM). For the same compound, the MIC in [12] worked out at 0.39 µg/mL (≈ 0.507 µM); in experiment [7] it was 8 µg/mL (≈ 10.4 µM); in experiment [13] it was 0.12 µg/mL (≈ 0.156 µM); in experiment [8] (Streptococcus pyogenes), 0.2 µg/mL (≈ 0.26 µM); in experiment [9] it was 2 µg/mL (≈ 2.6 µM).
Consider `CC[C@H]1OC(=O)/C(C)=C/[C@H](C)[C@@H](O[C@@H]2O[C@H](C)C[C@H](N(C)C)[C@H]2O)[C@@](C)(OC)C[C@@H](C)C(=O)[C@H](C)[C@H]2N(CCc3cccc(OC)c3)C(=O)O[C@]12C`, for which the MIC was 16 µg/mL (≈ 21.9 µM) in [1]; 0.39 µg/mL (≈ 0.534 µM) in experiment [2] (Staphylococcus aureus); 0.25 µg/mL (≈ 0.342 µM) in [3]; 0.39 µg/mL (≈ 0.534 µM) in experiment [4]; 25 µg/mL (≈ 34.2 µM) in experiment [5]; 0.39 µg/mL (≈ 0.534 µM) in [12]. The MIC in experiment [7] worked out at 64 µg/mL (≈ 87.6 µM); in experiment [13] it was 0.25 µg/mL (≈ 0.342 µM); in experiment [8] (Streptococcus pyogenes), 0.39 µg/mL (≈ 0.534 µM); in experiment [9] it was 2 µg/mL (≈ 2.74 µM). Moreover, the median effective dose (ED50) in experiment [11] and in [14] was more than 100 mg/kg/day each time.
For the compound `CC[C@H]1OC(=O)/C(C)=C/[C@H](C)[C@@H](O[C@@H]2O[C@H](C)C[C@H](N(C)C)[C@H]2O)[C@@](C)(OC)C[C@@H](C)C(=O)[C@H](C)[C@H]2N(CCc3ccc(Br)cc3)C(=O)O[C@]12C`, the MIC was 16 µg/mL (≈ 20.5 µM) in [1]; 0.39 µg/mL (≈ 0.5 µM) in [2] (Staphylococcus aureus); 0.125 µg/mL (≈ 0.16 µM) in experiment [3]; 0.39 µg/mL (≈ 0.5 µM) in [4]; 6.2 µg/mL (≈ 7.95 µM) in experiment [5]; 25 µg/mL (≈ 32.1 µM) in experiment [6]. For the same compound, the MIC in [12] was 0.39 µg/mL (≈ 0.5 µM); in [7] it was 16 µg/mL (≈ 20.5 µM); in [13], 0.125 µg/mL (≈ 0.16 µM); in experiment [8] (Streptococcus pyogenes), 0.39 µg/mL (≈ 0.5 µM); in experiment [9] it was 1 µg/mL (≈ 1.28 µM). For the same compound, the median effective dose (ED50) in experiment [11] and in experiment [14] was more than 100 mg/kg/day each time.
Consider `CC[C@H]1OC(=O)/C(C)=C/[C@H](C)[C@@H](O[C@@H]2O[C@H](C)C[C@H](N(C)C)[C@H]2O)[C@@](C)(OC)C[C@@H](C)C(=O)[C@H](C)[C@H]2NC(=O)O[C@@]21C` (stereo in doubt; 6), for which the MIC was found to be 1.56 µg/mL (≈ 2.61 µM) in experiment [2]; 0.25 µg/mL (≈ 0.419 µM) in [3]; 0.78 µg/mL (≈ 1.31 µM) in experiment [4]; 1.56 µg/mL (≈ 2.61 µM) in experiment [12]; 0.25 µg/mL (≈ 0.419 µM) in experiment [13]; 0.2 µg/mL (≈ 0.335 µM) in experiment [8]. For the same compound, the MIC in experiment [9] is 0.5 µg/mL (≈ 0.838 µM). Further, the ED50 in experiment [11] was more than 40 mg/kg/day; in experiment [14], 35.8 mg/kg/day.
In the case of `CC[C@H]1OC(=O)/C(C)=C/[C@H](C)[C@@H](O[C@@H]2O[C@H](C)C[C@H](N(C)C)[C@H]2O)[C@@](C)(OC)C[C@@H](C)C(=O)[C@H](C)[C@H]2N(CCc3cccs3)C(=O)O[C@]12C`, the MIC is 16 µg/mL (≈ 22.6 µM) in experiment [1]; 0.39 µg/mL (≈ 0.552 µM) in experiment [2] (Staphylococcus aureus); 0.125 µg/mL (≈ 0.177 µM) in experiment [3]; 0.39 µg/mL (≈ 0.552 µM) in [4]; 25 µg/mL (≈ 35.4 µM) in [5]; 50 µg/mL (≈ 70.7 µM) in [6]. The MIC in [7] came out at 32 µg/mL (≈ 45.3 µM); in experiment [8] (Streptococcus pyogenes), 0.2 µg/mL (≈ 0.283 µM); in [9] it was 0.5 µg/mL (≈ 0.707 µM).

The record behind these values is ChEMBL document CHEMBL1131215, “Anhydrolide macrolides. 1. Synthesis and antibacterial activity of 2,3-anhydro-6-O-methyl 11,12-carbamate erythromycin A analogues” (1998).
